This is an account of results in ChEMBL document CHEMBL4184168, “Anticancer activities of emetine prodrugs that are proteolytically activated by the prostate specific antigen (PSA) and evaluation of in vivo toxicity of emetine derivatives” (Bioorg Med Chem, 2017).

In one data set the test system is LNCaP. The data set is described as follows: Antiproliferative activity against human LNCAP cells expressing PSA after 3 days by MTT assay. The data set is classed as functional, cell-based. The procedure, abridged: (§1)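 LNCaP seeded at 5 × 10^3 cells/well; PC3, CWR22Rv1 and MDA-MB-231 at 2.5 × 10^3. The first three were grown in RPMI and MDA-MB-231 in DMEM, each with 10% FBS. After 24 h attachment, cells got final 10, 50, 100, 1000 or 10,000 nM (0.1% DMSO) in eight replicates. Viable cells by MTT on day 0, 3 and 5, A570 corrected at 650 nm. Experiments run at least twice.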

The next data set has as its system PC-3. The data set is described as follows: Antiproliferative activity against human PC3 cells after 3 days by MTT assay. The data set is classed as functional, cell-based. The procedure, abridged:
as §1

Data set [1] has as its target T1, Prostate-specific antigen (Homo sapiens, UniProt P07288).
T1 sequence (P07288 whole entry): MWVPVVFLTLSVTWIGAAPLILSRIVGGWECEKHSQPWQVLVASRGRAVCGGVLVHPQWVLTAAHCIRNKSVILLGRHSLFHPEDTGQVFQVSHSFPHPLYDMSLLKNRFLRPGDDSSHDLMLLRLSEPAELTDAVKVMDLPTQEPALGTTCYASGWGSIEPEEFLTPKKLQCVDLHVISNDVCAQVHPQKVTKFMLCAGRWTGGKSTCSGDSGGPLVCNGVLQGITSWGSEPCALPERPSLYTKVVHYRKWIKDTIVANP
Description: Prodrug activation assessed as human PSA mediated 4-((S)-2-((S)-2-Amino-3-hydroxypropanamido)-4-methylpentanamido)benzyl(R)-1-(((2R,3R,11bS)-3-ethyl-9,10-dimethoxy-1,3,4,6,7,11b-hexahydro-2H-pyrido[2,1-a]isoquinolin-2-yl)methyl)-6,7-dimethoxy-3,4-dihydroisoquinoline-2(1H)-carboxylate formation by HPLC-MS analysis. The conditions noted are these: TDE = time-dependent effect. The procedure, abridged: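 10 mM DMSO stock diluted to 200 μM final in PSA buffer (50 mM Tris·HCl, 100 mM NaCl, pH 7.4) with purified PSA at 20 μg/mL final and 2% DMSO. Shaken at 37 °C. Aliquots taken at time points, quenched with cold acetonitrile, held on ice, centrifuged, then analysed by reversed-phase C18 HPLC (215/285 nm) and mass spectrometry.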

Data set [2] addresses T1, Prostate-specific antigen. The data set is described as follows: Prodrug activation in human plasma assessed as human PSA mediated 4-((S)-2-((S)-2-Amino-3-hydroxypropanamido)-4-methylpentanamido)benzyl(R)-1-(((2R,3R,11bS)-3-ethyl-9,10-dimethoxy-1,3,4,6,7,11b-hexahydro-2H-pyrido[2,1-a]isoquinolin-2-yl)methyl)-6,7-dimethoxy-3,4-dihydroisoquinoline-2(1H)-carboxylate formation at 200 uM after 48 hrs by HPLC-MS analysis.

For data set [3], the target named is T1, Prostate-specific antigen. Description: Prodrug activation in human plasma assessed as human PSA mediated emetine formation at 200 uM after 48 hrs by HPLC-MS analysis.
The next data set relates to CWR22R. The data set is described as follows: Antiproliferative activity against human CWR22Rv1 cells expressing PSA after 3 days by MTT assay. The data set is classed as functional, cell-based. An outline of the steps:
as §1

A short description of data set [4]: Toxicity in iv dosed Balb/C mouse. The data set is classed as organism-based. As to conditions: in vivo. The procedure, abridged:
(§2)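 Male Balb/c mice, eight weeks old, about 25 g. Single IV bolus of 200 μL, doses ranging from 8 to 100 mg/kg, in 1% DMSO/saline or 10% cremophor/saline; vehicle-only controls. Each dose tested in triplicate. Mice watched for convulsions, death and behaviour after injection to set the maximum tolerated dose.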

The next data set has as its system Mus musculus. The data set is described as follows: Toxicity in Balb/C mouse assessed as convulsion at >25 mg/kg, iv after 1 min. The conditions noted are these: in vivo. The data set is classed as organism-based. The procedure, abridged:
as §2

Data set [5] can be described thus: Prodrug activation assessed as emetine formation at […] in presence of 10% FBS after 5 days by HPLC-MS analysis. The conditions noted are these: cattle, 120 h. The procedure, abridged: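 No enzyme added. 10 mM DMSO stock diluted to 200 μM final (2% DMSO) in PBS, 10% FBS in PBS, or conditioned RPMI (supernatant of LNCaP culture grown to about 95% confluency). Shaken at 37 °C, quenched with cold acetonitrile, centrifuged, supernatant analysed by reversed-phase C18 HPLC (215/285 nm) and ESI-MS.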

*1 amine or outer side, *2 acyl side, *3 side chain or, on linkers, in order; H or OH if unused. Where a SMILES comes first, the peptide text is derived from it. [ ]: non-standard residue; d: D form. The star is where a group is joined. Emetine(N2') = CC[C@H]1CN2CCc3cc(OC)c(OC)cc3[C@@H]2C[C@@H]1C[C@@H]1c2cc(OC)c(OC)cc2CCN1*; PABC = O=C(OCc1ccc(N[*:1])cc1)[*:2]

Consider `CC[C@H]1CN2CCc3cc(OC)c(OC)cc3[C@@H]2C[C@@H]1C[C@@H]1c2cc(OC)c(OC)cc2CCN1C(=O)OCc1ccc(NC(=O)[C@H](CC(C)C)NC(=O)[C@H](CO)NC(=O)[C@H](CCC(N)=O)NC(=O)[C@H](CC(C)C)NC(=O)[C@H](CCCCN)NC(=O)[C@H](CO)NC(=O)[C@H](CO)NC(=O)[C@H](Cc2cnc[nH]2)NC(C)=O)cc1` (Ac-HSSKLQSL[PABC]-{Emetine(N2')}), for which the Activity entry was “Dose-dependent effect” with LNCaP, “Dose-dependent effect” in the data set with PC-3, “Dose-dependent effect” in the data set with CWR22R and “Toxic” in the data set with Mus musculus. Besides, the IC50 was 0.059 µM in the data set on LNCaP (72 h); 0.538 µM with PC-3 (PC-3, 72 h); 0.0758 µM in the data set with CWR22R (22Rv1, 72 h). The Drug metabolism entry in [1] is given as “Tde”; in data set [2], “Metabolite_Notdetected”; in [3] it was “Metabolite_Notdetected”; in data set [5], “Metabolite_Notdetected”. The MTD in data set [4] came to 25 mg/kg.
